Laboratory results from ChEMBL document CHEMBL1255250, “Microbicidal properties and cytocidal selectivity of rhesus macaque theta defensins” (Antimicrob Agents Chemother, 2008).
The source made the active and inactive calls. No cut-off for these calls is given here. Where a SMILES comes first, the peptide text is derived from it. Bridges are numbered along the chain shown (N, C = ends).

What was measured:
[1] = system: Staphylococcus aureus; experiment: Microbicidal activity against Staphylococcus aureus 502a; type: functional
Method in brief: (§1)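 Log-phase organisms (1–2 × 10^6 CFU/ml) were exposed to serially diluted peptide (0.05–10.0 μg/ml final) in 10 mM PIPES, pH 7.4, with 5 mM glucose for 2 h at 37°C. Aliquots were serially diluted 1:10 to 1:10^6 in Trypticase soy or Sabouraud broth and grown 24–48 h at 37°C. MMC was the lowest concentration giving 99.9% viability loss in at least two experiments.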

[2] = system: Escherichia coli; experiment: Microbicidal activity against Escherichia coli ML35; type: functional; method in brief: as §1
[3] = system: Candida albicans; experiment: Microbicidal activity against Candida albicans 16820 assessed as log reduction in microbial count at 10 ug/ml using PIPES buffer
[4] = Selectivity index, ratio of MMC for Staphylococcus aureus 502a to hemolytic activity for human erythrocytes
[5] = system: Candida albicans; experiment: Microbicidal activity against Candida albicans 16820; type: functional; method in brief: as §1
[6] = system: Candida albicans; experiment: Microbicidal activity against Candida albicans 16820 in presence of 1.2 mM Calcium ions; type: functional, organism-based
Method in brief: (§2)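 Log-phase E. coli ML35 or C. albicans was incubated with increasing peptide concentrations in 10 mM PIPES, pH 7.4. The buffer contained 1.2 mM CaCl2 and 0.8 mM MgCl2, or no added divalent salts. Incubation was 2 h at 37°C, and survivors were counted as colonies.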

[7] = system: Escherichia coli; experiment: Microbicidal activity against Escherichia coli ML35 at 16 ug/ml in presence of 10% heat-inactivated human serum; type: functional, organism-based
Method in brief: (§3)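 Human serum was heat-inactivated at 55°C for 30 min and clarified by centrifugation. E. coli was then exposed to a dose series of peptide in 10 mM PIPES, pH 7.4, with 10% of this serum. Killing was counted as colonies and expressed relative to incubations without serum.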

[8] = system: Escherichia coli; experiment: Microbicidal activity against Escherichia coli ML35 in presence of 0.8 mM Magnesium ions; type: functional, organism-based; method in brief: as §2
[9] = system: Staphylococcus aureus; experiment: Microbicidal activity against Staphylococcus aureus 502a using 10 mM PIPES buffer in presence of 154 mM NaCl; type: functional, organism-based
Method in brief: (§4)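 Log-phase S. aureus was exposed to increasing peptide concentrations for 2 h at 37°C. Buffer was 10 mM PIPES, Tris-HCl or sodium phosphate, pH 7.4, with or without 154 mM NaCl. Killing was read by colony counting.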

[10] = system: Candida albicans; experiment: Microbicidal activity against Candida albicans 16820 using PIPES buffer in presence of NaCl; type: functional, organism-based
Method in brief: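 Log-phase C. albicans was incubated with peptide in 10 mM PIPES, pH 7.4, supplemented with NaCl, for 2 h at 37°C. Survivors were plated on Sabouraud dextrose agar and counted after 18–24 h at 37°C.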

[11] = system: Staphylococcus aureus; experiment: Microbicidal activity against Staphylococcus aureus 502a in presence of 0.8 mM Magnesium ions; type: functional, organism-based
[12] = system: Candida albicans; experiment: Microbicidal activity against Candida albicans 16820 in presence of 0.8 mM Magnesium ions; type: functional, organism-based; method in brief: as §2
[13] = system: Escherichia coli; experiment: Microbicidal activity against Escherichia coli ML35 in presence of 1.2 mM Calcium ions; type: functional, organism-based; method in brief: as §2
[14] = system: Staphylococcus aureus; experiment: Microbicidal activity against Staphylococcus aureus 502a at 5 ug/ml in presence of <= 80 mM NaCl; type: functional, organism-based
Method in brief: (§5)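 S. aureus in log phase was incubated with 5 μg/ml peptide in 10 mM PIPES, pH 7.4, containing increasing NaCl for 2 h at 37°C. Killing was determined by colony counting and expressed as a percentage of killing in buffer alone.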

[15] = system: Staphylococcus aureus; experiment: Microbicidal activity against Staphylococcus aureus 502a at >= 2 ug/ml in presence of 10% human serum; type: functional, organism-based
Method in brief: (§6)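 S. aureus was incubated with a dose series of peptide in 10 mM PIPES, pH 7.4, containing 10% normal human serum. Bacterial killing was determined by colony counting and expressed as a percentage of killing in incubations lacking serum.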

[16] = system: Staphylococcus aureus; experiment: Microbicidal activity against Staphylococcus aureus 502a at 0.5 to 2 ug/ml in presence of 10% human serum; type: functional, organism-based; method in brief: as §6
[17] = system: Escherichia coli; experiment: Microbicidal activity against Escherichia coli ML35 at <=8 ug/ml in presence of 10% heat-inactivated human serum; type: functional, organism-based; method in brief: as §3
[18] = system: Escherichia coli; experiment: Microbicidal activity against Escherichia coli ML35 assessed as induction of cytoplasmic membrane permeabilization at 1 ug/ml; type: functional, organism-based
Method in brief: (§7)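 Log-phase E. coli ML35 (1–2 × 10^6 CFU/ml) was incubated with peptide (0–8 μg/ml final) in 10 mM PIPES, pH 7.4, containing 3 mM ONPG. ONPG hydrolysis was followed at 405 nm for 60 min. The rate was taken as the highest kinetic slope and corrected for peptide inhibition of β-galactosidase measured cell-free.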

[19] = system: Staphylococcus aureus; experiment: Microbicidal activity against Staphylococcus aureus 502a at 5 ug/ml in presence of 160 mM NaCl; type: functional, organism-based; method in brief: as §5
[20] = system: Staphylococcus aureus; experiment: Microbicidal activity against Staphylococcus aureus 502a using 10 mM Tris-HCl buffer in presence of 154 mM NaCl; type: functional, organism-based; method in brief: as §4
[21] = Inhibition of beta-galactosidase in cell-free system assessed as inhibition of o-nitrophenyl-beta-d-galactopyranoside hydrolysis
[22] = system: Staphylococcus aureus; experiment: Microbicidal activity against Staphylococcus aureus 502a in presence of 1.2 mM Calcium ions; type: functional, organism-based
[23] = system: Staphylococcus aureus; experiment: Microbicidal activity against Staphylococcus aureus 502a using 10 mM sodium phosphate buffer in presence of 154 mM NaCl; type: functional, organism-based; method in brief: as §4
[24] = target: Beta-galactosidase (Escherichia coli) (UniProt Q8VNN2); experiment: Inhibition of Escherichia coli ML35 Beta-galactosidase assessed as inhibition of o-nitrophenyl-beta-d-galactopyranoside hydrolysis at 4 ug/ml
[25] = target: Beta-galactosidase (Escherichia coli) (UniProt Q8VNN2); experiment: Inhibition of Escherichia coli ML35 Beta-galactosidase assessed as hydrolysis of o-nitrophenyl-beta-d-galactopyranoside at 2 ug/ml
[26] = Toxicity in human Erythrocyte assessed as concentration required to achieve 3% hemolysis; type: cell-based
[27] = Toxicity in human Erythrocyte assessed as hemolysis at 100 ug/ml in presence of 10% serum; type: cell-based
Method in brief: (§8)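 Erythrocytes from EDTA-anticoagulated human donor blood were washed in PBS or PiBS containing 4 mM EDTA, then resuspended without EDTA at 2% (vol/vol). Cells were incubated with peptide (0.3–100 μg/ml final) for 1 h at 37°C, with or without 10% autologous serum. Supernatant A405 was expressed relative to 1% Nonidet P-40 lysis.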

[28] = Toxicity in human Erythrocyte assessed as hemolysis at 100 ug/ml; type: cell-based; method in brief: as §8
[29] = target: Beta-galactosidase (Escherichia coli) (UniProt Q8VNN2); experiment: Inhibition of Escherichia coli ML35 beta-galactosidase assessed as inhibition of o-nitrophenyl-beta-d-galactopyranoside hydrolysis at 1 ug/ml after 60 mins; method in brief: as §7
[30] = system: Hs68; experiment: Cytotoxicity against human HS68 cells at <=100 ug/ml by MTT assay in presence of 10% FBS; type: cell-based
Method in brief: (§9)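 HS68 fibroblasts were grown in DMEM with 10% FBS and penicillin/streptomycin at 37°C and 5% CO2. Cells were seeded at 5 × 10^3 per well for 18 h. Medium was then switched to antibiotic-free DMEM with 0.4% or 10% FBS, as each line states, and peptide was added at 0–100 μg/ml for 1 h at 37°C. Wells were refed with growth medium and read by MTT in triplicate against no-peptide wells.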

[31] = system: Hs68; experiment: Cytotoxicity against human HS68 cells at <=100 ug/ml by MTT assay in presence of 0.4% FBS; type: cell-based; method in brief: as §9

Chain of Beta-galactosidase (Escherichia coli) (Q8VNN2 whole entry, looked up): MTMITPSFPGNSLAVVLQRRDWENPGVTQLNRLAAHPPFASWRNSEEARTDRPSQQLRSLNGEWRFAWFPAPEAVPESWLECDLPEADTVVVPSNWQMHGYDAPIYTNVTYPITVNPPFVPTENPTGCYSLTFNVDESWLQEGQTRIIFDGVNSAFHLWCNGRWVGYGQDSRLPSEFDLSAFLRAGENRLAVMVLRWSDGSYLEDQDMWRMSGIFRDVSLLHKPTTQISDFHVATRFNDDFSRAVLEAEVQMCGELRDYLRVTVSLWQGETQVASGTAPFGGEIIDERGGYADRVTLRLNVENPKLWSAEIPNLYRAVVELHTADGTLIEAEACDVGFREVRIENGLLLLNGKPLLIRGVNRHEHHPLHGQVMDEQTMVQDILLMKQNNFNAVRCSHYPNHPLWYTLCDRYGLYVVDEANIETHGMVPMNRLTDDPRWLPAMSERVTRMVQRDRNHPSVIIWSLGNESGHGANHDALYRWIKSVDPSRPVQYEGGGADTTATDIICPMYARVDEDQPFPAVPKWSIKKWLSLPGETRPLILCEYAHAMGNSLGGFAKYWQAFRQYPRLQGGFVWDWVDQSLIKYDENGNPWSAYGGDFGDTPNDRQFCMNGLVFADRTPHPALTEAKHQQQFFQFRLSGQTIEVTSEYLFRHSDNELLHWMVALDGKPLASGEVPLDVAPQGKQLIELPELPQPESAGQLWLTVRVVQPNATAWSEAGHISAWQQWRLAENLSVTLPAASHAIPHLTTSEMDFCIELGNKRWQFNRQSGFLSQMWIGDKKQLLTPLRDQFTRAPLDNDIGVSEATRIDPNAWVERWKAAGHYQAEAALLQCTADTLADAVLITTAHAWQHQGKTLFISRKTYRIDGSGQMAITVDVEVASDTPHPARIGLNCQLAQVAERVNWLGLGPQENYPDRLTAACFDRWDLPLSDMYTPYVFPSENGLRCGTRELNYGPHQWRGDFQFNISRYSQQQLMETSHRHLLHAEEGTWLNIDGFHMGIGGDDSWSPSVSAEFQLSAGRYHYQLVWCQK

Row | SMILES | MMC [1] | MMC [2] | FC [3] | Selectivity Index [4] | MMC [5] | Activity [6] | Activity [7] | Activity [8] | Activity [9] | Activity [10] | Activity [11] | Activity [12] | Activity [13] | Activity [14] | Activity [15] | Activity [17] | Activity [18] | Activity [19] | Activity [22] | Activity [23] | further results
1 | CC[C@H](C)[C@@H]1NC(=O)[C@@H]2CSSC[C@H](NC(=O)[C@H](CCCNC(=N)N)NC(=O)[C@@H]3CSSC[C@H](NC1=O)C(=O)N[C@@H]([C@@H](C)O)C(=O)N[C@@H](CCCNC(=N)N)C(=O)NCC(=O)N[C@@H](Cc1ccccc1)C(=O)N3)C(=O)N[C@@H](CC(C)C)C(=O)N[C@H]1CSSC[C@H](NC(=O)[C@H](C(C)C)NC(=O)CNC(=O)[C@H](CCCNC(=N)N)NC(=O)[C@H](CCCNC(=N)N)NC1=O)C(=O)N[C@@H](CCCNC(=N)N)C(=O)N2 [listing 1 of 2 here] | 1 µg/mL | 2 µg/mL | >3 | 5.5 | 1 µg/mL | – | – | – | – | – | – | – | – | – | – | – | – | – | – | – | –
2 | CC[C@H](C)[C@@H]1NC(=O)[C@@H]2CSSC[C@H](NC(=O)[C@H](CCCNC(=N)N)NC(=O)[C@@H]3CSSC[C@H](NC1=O)C(=O)N[C@@H]([C@H](C)O)C(=O)N[C@@H](CCCNC(=N)N)C(=O)NCC(=O)N[C@H](Cc1ccccc1)C(=O)N3)C(=O)N[C@@H](CC(C)C)C(=O)N[C@@H]1CSSC[C@@H](NC(=O)[C@H](C(C)C)NC(=O)CNC(=O)[C@H](CCCNC(=N)N)NC(=O)[C@H](CCCNC(=N)N)NC1=O)C(=O)N[C@@H](CCCNC(=N)N)C(=O)N2 | – | – | – | – | – | inactive | Active | Active | Active | inactive | Active | inactive | Active | Active | Active | inactive | Active | inactive | Active | Active | Activity [16]: inactive; Activity [20]: Active; inhibition [21]: Dose-dependent effect; inhibition [24]: 36%
3 | CC[C@H](C)[C@@H]1NC(=O)C2CSSCC(NC(=O)[C@H](CCCNC(=N)N)NC(=O)[C@@H]3CSSC[C@H](NC1=O)C(=O)N[C@@H]([C@@H](C)O)C(=O)N[C@@H](CCCNC(=N)N)C(=O)NCC(=O)N[C@@H](Cc1ccccc1)C(=O)N3)C(=O)N[C@@H]([C@@H](C)CC)C(=O)N[C@H]1CSSC[C@H](NC(=O)[C@H](Cc3ccccc3)NC(=O)CNC(=O)[C@H](CCCNC(=N)N)NC(=O)[C@H]([C@@H](C)O)NC1=O)C(=O)N[C@@H](CCCNC(=N)N)C(=O)N2 (single isomer, unassigned) | 1.5 µg/mL | 2.3 µg/mL | >3 | 14 | 3 µg/mL | inactive | Active | Active | inactive | inactive | Active | inactive | Active | Active | Active | inactive | inactive | inactive | Active | inactive | inhibition [25]: 78%; Activity [26]: 21 µg/mL; Activity [16]: inactive; Activity [27]: Non-toxic; Activity [28]: Non-toxic; inhibition [29]: Active
4 | CC[C@H](C)[C@@H]1NC(=O)[C@@H]2CSSC[C@H](NC(=O)[C@H](CCCNC(=N)N)NC(=O)[C@@H]3CSSC[C@H](NC1=O)C(=O)N[C@@H]([C@@H](C)O)C(=O)N[C@@H](CCCNC(=N)N)C(=O)NCC(=O)N[C@@H](Cc1ccccc1)C(=O)N3)C(=O)N[C@@H](CC(C)C)C(=O)N[C@H]1CSSC[C@H](NC(=O)[C@H](C(C)C)NC(=O)CNC(=O)[C@H](CCCNC(=N)N)NC(=O)[C@H](CCCNC(=N)N)NC1=O)C(=O)N[C@@H](CCCNC(=N)N)C(=O)N2 [listing 2 of 2 here] | – | – | – | – | – | – | – | – | – | – | – | – | – | – | – | – | – | – | – | – | Activity [30]: Non-toxic; Activity [26]: 5.5 µg/mL; Activity [27]: Non-toxic; Activity [31]: Non-toxic
5 | CC(C)C[C@@H]1NC(=O)[C@@H]2CSSC[C@H](NC(=O)[C@H](CCCNC(=N)N)NC(=O)[C@@H]3CSSC[C@H](NC1=O)C(=O)N[C@@H](CCCNC(=N)N)C(=O)N[C@@H](CCCNC(=N)N)C(=O)NCC(=O)N[C@@H](C(C)C)C(=O)N3)C(=O)N[C@@H](CC(C)C)C(=O)N[C@H]1CSSC[C@H](NC(=O)[C@H](C(C)C)NC(=O)CNC(=O)[C@H](CCCNC(=N)N)NC(=O)[C@H](CCCNC(=N)N)NC1=O)C(=O)N[C@@H](CCCNC(=N)N)C(=O)N2 (cyclo(CLCRRGVCRCLCRRGVCR); disulfide 1-10, 3-8, 12-17) | 1 µg/mL | 2 µg/mL | >3 | 6.2 | 1 µg/mL | inactive | Active | Active | Active | inactive | Active | inactive | Active | Active | Active | inactive | Active | inactive | Active | Active | Activity [26]: 6.2 µg/mL; Activity [27]: Non-toxic; Activity [28]: Non-toxic; Activity [20]: Active; inhibition [29]: Active; inhibition [21]: Dose-dependent effect; inhibition [24]: 36%
